Experiment [1] can be described thus: Displacement of fluorescein labeled N6-(6-amino)hexyl-ATP-5-FAM from HSP70 by fluorescence polarization assay. The method in brief: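 Competitive FP binding: displacement of fluorescein-labelled ATP-based probe N6-(6-amino)hexyl-ATP-5-FAM (probe KD 0.4 µM) from HSP70 at 0.4 µM protein; IC50 from binding competition.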
The nature of experiment [2]: Binding affinity to HSP70 by Biocore direct binding assay. The method in brief: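 SPR direct binding: double His-tagged HSP70 construct immobilized on a Biacore sensor chip; KD determined from direct ligand binding.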
In experiment [3] the test system is HCT-116. The experiment in a line: Cytotoxicity against human HCT116 cells by SRB assay. Format: functional. The method in brief: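 HCT116 human colon tumour cells; growth inhibition measured by sulforhodamine B (SRB) staining; GI50 reported.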
On the technique in general: Sulforhodamine B stains cellular protein and so reports cell mass.

Experiment [4] can be described thus: Binding affinity to HSP90 by fluorescence polarization assay. (Polarisation of emitted light reports the rotation of a fluorescent probe.)
The test system of experiment [5] is HCT-116. The experiment in a line: Inhibition of HSP70 in human HCT116 cells assessed as reduction of […] protein levels after 24 hrs by Western blot. Format: cell-based. In a few lines:
(§1)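 HCT116 cells exposed to compound for 24 h at 0.05 or 0.1 µM or 2.5-40 µM. Raf-1, Her2 and HSP70 expression detected by Western blot. GAPDH served as loading control.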
(A western blot detects proteins with antibodies after separation by electrophoresis.)

In experiment [6] the test system is HCT-116. The experiment in a line: Inhibition of HSP70 in human HCT116 cells assessed as reduction of Raf1 protein levels after 24 hrs by Western blot. Format: cell-based. The method in brief: as §1

This note sets out measurements from ChEMBL document CHEMBL1152808, “Novel adenosine-derived inhibitors of 70 kDa heat shock protein, discovered through structure-based design” (J Med Chem, 2009).

Molecules are shown by their SMILES. The source made the active and inactive calls. The rule behind the calls is not given here. Some results are limits rather than exact numbers.

Broadly, the IC50 is the point on the concentration scale where inhibition reaches its midpoint. Broadly, the Kd is the equilibrium constant for the complex coming apart. A lower Kd goes with higher affinity. For orientation: GI50 means the concentration giving 50% growth inhibition. Read a high GI50 as lower sensitivity of the cells. Turning to `Nc1ncnc2c1nc(NCc1ccc(Cl)c(Cl)c1)n2[C@@H]1O[C@H](COCc2cc(F)c(F)c(F)c2)[C@@H](O)[C@H]1O`, the IC50 in experiment [1] is 1.7 µM; in experiment [4], over 400 µM. For the same compound, binding in experiment [2] was characterised by a dissociation constant (Kd) of 4.2 µM. This compound showed a GI50 in the experiment on HCT-116 [3] of 13 µM.

For the compound `COC[C@H]1O[C@@H](n2c(NCc3ccc(Cl)c(Cl)c3)nc3c(N)ncnc32)[C@H](O)[C@@H]1O`, the half-inhibitory concentration (IC50) in experiment [1] was 3.2 µM; in experiment [4] it was over 400 µM. In the experiment with HCT-116 [3], this compound displayed a 50% growth inhibitory concentration (GI50) of over 80 µM.

Consider `Nc1ncnc2c1nc(NCc1ccc(Cl)c(Cl)c1)n2[C@@H]1O[C@H](CO)[C@@H](O)[C@H]1O`, for which the IC50 was 9.1 µM in experiment [1] and over 400 µM in experiment [4]. The 50% growth inhibitory concentration (GI50) with HCT-116 [3] was 26 µM.

Consider `N#Cc1ccc(COC[C@H]2O[C@@H](n3c(NCc4ccc5ncccc5c4)nc4c(N)ncnc43)[C@H](O)[C@@H]2O)cc1`, for which the half-maximal inhibitory concentration (IC50) in experiment [1] was 0.9 µM; in experiment [4], over 400 µM. The compound also showed a Kd in experiment [2] of 0.05 µM. This compound returned a GI50 in the experiment with HCT-116 [3] of over 80 µM.

As for `N#Cc1ccc(COC[C@H]2O[C@@H](n3c(NCc4ccc(Cl)c(Cl)c4)nc4c(N)ncnc43)[C@H](O)[C@@H]2O)cc1`, the results for the IC50 in experiment [1] and in experiment [4] were 0.5 µM and over 400 µM, respectively. The same compound had a Kd in experiment [2] of 0.3 µM. In the experiment with HCT-116 [3], this compound registered a GI50 of 5 µM. For the same compound, the result with HCT-116 [5] and in the experiment on HCT-116 [6] was Active.

For the compound `Nc1ncnc2c1nc(NCc1ccc3c(c1)OCO3)n2[C@@H]1O[C@H](CO)[C@@H](O)[C@H]1O`, the results for the concentration for half-maximal inhibition (IC50) in experiment [1] and in experiment [4] were 4.9 µM and over 400 µM, respectively. In the experiment with HCT-116 [3], the GI50 is over 80 µM.

Take `N#Cc1ccc(COC[C@H]2O[C@@H](n3c(NCc4ccccc4)nc4c(N)ncnc43)[C@H](O)[C@@H]2O)cc1`: the concentration for half-maximal inhibition (IC50) in experiment [1] was 1.3 µM; in experiment [4], over 400 µM. In experiment [2], the equilibrium dissociation constant (Kd) was 0.2 µM. This compound also displayed a GI50 in the experiment with HCT-116 [3] of over 80 µM.

For `Nc1ncnc2c1nc(NCc1ccc(Cl)c(Cl)c1)n2[C@@H]1O[C@H](COCc2ccccc2)[C@@H](O)[C@H]1O`, the IC50 in experiment [1] was 2.4 µM; in experiment [4] it was over 400 µM. The compound further registered a concentration for 50% growth inhibition (GI50) with HCT-116 [3] of over 80 µM.

`CNc1nc2c(N)ncnc2n1[C@@H]1O[C@H](CO)[C@@H](O)[C@H]1O`: the IC50 was 17 µM in experiment [1] and over 400 µM in experiment [4]. In addition, the GI50 in the experiment on HCT-116 [3] turned out to be 13 µM.

With `Nc1ncnc2c1ncn2[C@@H]1O[C@H](CO)[C@@H](O)[C@H]1O` [ADENOSINE], the IC50 is 560 µM in experiment [1] and over 400 µM in experiment [4].

For `Nc1ncnc2c1nc(NCc1ccccc1)n2[C@@H]1O[C@H](CO)[C@@H](O)[C@H]1O`, the values for the concentration for half-maximal inhibition (IC50) in experiment [1] and in experiment [4] were 10 µM and over 400 µM, respectively. The compound also displayed a GI50 in the experiment on HCT-116 [3] of over 80 µM.

Consider `Nc1ncnc2c1nc(N)n2[C@@H]1O[C@H](CO)[C@@H](O)[C@H]1O`, for which the IC50 in experiment [1] is 9.4 µM; in experiment [4], over 400 µM. The compound also registered a Kd in experiment [2] of 11 µM. This compound had a concentration for 50% growth inhibition (GI50) in the experiment with HCT-116 [3] of 0.05 µM. Also, the result in the experiment on HCT-116 [5] and in the experiment with HCT-116 [6] was inactive.

With `Nc1ncnc2c1ncn2[C@@H]1O[C@H](COP(=O)(O)OP(=O)(O)OP(=O)(O)O)[C@@H](O)[C@H]1O` [ADENOSINE TRIPHOSPHATE], the concentration for half-maximal inhibition (IC50) in experiment [1] is 0.5 µM; in experiment [4], over 400 µM.

On to `Nc1ncnc2c1nc(NCc1ccc3ncccc3c1)n2[C@@H]1O[C@H](COCc2cc(F)c(F)c(F)c2)[C@@H](O)[C@H]1O`, for which the IC50 in experiment [1] was under 0.4 µM; in experiment [4], over 400 µM. The same compound gave a Kd in experiment [2] of 0.12 µM. The same compound yielded a GI50 in the experiment with HCT-116 [3] of 18 µM.

In the case of `Nc1ncnc2c1ncn2[C@@H]1O[C@H](COP(=O)(O)OP(=O)(O)O)[C@@H](O)[C@H]1O` [ADENOSINE DIPHOSPHATE], the 50% inhibitory concentration (IC50) in experiment [1] was 0.5 µM; in experiment [4], over 400 µM. The compound further yielded an equilibrium dissociation constant (Kd) in experiment [2] of 0.5 µM.

As to `Nc1ncnc2c1nc(NCc1ccc3ncccc3c1)n2[C@@H]1O[C@H](CO)[C@@H](O)[C@H]1O`, the IC50 in experiment [1] was 2.9 µM; in experiment [4] it was over 400 µM. The compound also registered a concentration for 50% growth inhibition (GI50) in the experiment with HCT-116 [3] of over 80 µM.

With `Nc1ncnc2c1nc(NCc1ccc3ncccc3c1)n2[C@@H]1O[C@H](COCc2ccc(C(F)(F)F)cc2)[C@@H](O)[C@H]1O`, the IC50 in experiment [1] is 0.6 µM; in experiment [4] it was over 400 µM. Moreover, the Kd in experiment [2] was determined as 0.06 µM. In the experiment with HCT-116 [3], halving of growth (GI50) required 27 µM.
